Experiments:
Rattus norvegicus [1] = assay: The compound was tested for anticonvulsant activity against Maximal Electroshock-Induced Seizures(MES) in intraperitoneal administration.; assay type: functional; settings: ip
Summary of the method: (§1)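 Male Wistar rats (Charles River), maximal electroshock seizure test. Compounds given as solutions or fine dispersions in water or 0.5% methylcellulose; poorly soluble samples micronized. Initial screen at 25 mg/kg ip. ED50 is the dose protecting 50% against hind-limb extensor component, calculated by Miller–Tainter method. Either four doses with at least 12 animals each (with standard error), or three doses with six animals each.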

Rattus norvegicus [2] = assay: The compound was tested for anticonvulsant activity against Maximal Electroshock-Induced Seizures(MES) in Wistar male rat, after peroral administration.; assay type: functional; settings: po; summary of the method: as §1
[3] = Lipophilicity was measured; assay type: physicochemical; settings: octanol/water
[4] = Dissociation constant was measured; assay type: physicochemical

| SMILES | ED50 (Rattus norvegicus [1]) | ED50 (Rattus norvegicus [2]) | logP [3] | pKa [4] |
| --- | --- | --- | --- | --- |
| Nc1nccn2c(Cc3ccccc3F)nnc12 | 9 mg/kg | 8 mg/kg | – | – |
| CNc1nccn2c(Cc3cccc(F)c3)nnc12 | 4 mg/kg | 20 mg/kg | – | – |
| CNc1nccn2c(Cc3ccccc3F)nnc12 | 5 mg/kg | 2.6 mg/kg | 1.56 | 4.02 |
| Nc1nccn2c(Cc3ccc(F)cc3)nnc12 | > 25 mg/kg | – | – | – |
| CNc1nccn2c(Cc3ccc(F)cc3)nnc12 | 25 mg/kg | – | – | – |
| CNc1nccn2c(Cc3c(F)cccc3F)nnc12 | 2 mg/kg | 3 mg/kg | – | – |
| Nc1nccn2c(Cc3c(F)cccc3F)nnc12 | 4 mg/kg | 7 mg/kg | – | – |
| Nc1nccn2c(Cc3cc(F)ccc3F)nnc12 | 7 mg/kg | 20 mg/kg | – | – |
| CNc1nccn2c(Cc3cc(F)ccc3F)nnc12 | 4 mg/kg | 10 mg/kg | – | – |
| Nc1nccn2c(Cc3cccc(F)c3)nnc12 | > 25 mg/kg | – | – | – |
| CNc1nccn2c(Cc3ccccc3)nnc12 | 6 mg/kg | 16 mg/kg | – | – |
| Nc1ncnc2c1ncn2Cc1ccccc1F | 4.5 mg/kg | 12 mg/kg | – | – |
| CNc1ncnc2c1ncn2Cc1ccccc1F [BW-A78U] | 1.7 mg/kg | 2.5 mg/kg | 1.86 | 3.88 |
| O=C1NC(=O)C(c2ccccc2)(c2ccccc2)N1 [PHENYTOIN] | 10 mg/kg | 20 mg/kg | – | – |
